# Data: ChEMBL document CHEMBL4732164, “Structure-Based Design of Potent Selective Nanomolar Type-II Inhibitors of Glycogen Synthase Kinase-3β” (J Med Chem, 2021)
# Active and inactive are the calls of the source. The calls are words filed in the database; no cut-off is given here.
# Legend:
# [1] = target: T1, Glycogen synthase kinase-3 beta (Homo sapiens, UniProt P49841); experiment: Inhibition of recombinant human GSK-3beta using phosphorylated polypeptide as substrate incubated for 30 mins in presence of ATP by kinase-glo luminescence assay
# How it was run: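 Buffer is 50 mM HEPES pH 7.5, 1 mM EDTA, 1 mM EGTA, 15 mM magnesium acetate. Runs 30 min at 30 °C; luminescence read 10 min after reagent. Inhibition is relative to no-inhibitor maximal activity.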
# Target sequence in this assay (P49841 whole entry): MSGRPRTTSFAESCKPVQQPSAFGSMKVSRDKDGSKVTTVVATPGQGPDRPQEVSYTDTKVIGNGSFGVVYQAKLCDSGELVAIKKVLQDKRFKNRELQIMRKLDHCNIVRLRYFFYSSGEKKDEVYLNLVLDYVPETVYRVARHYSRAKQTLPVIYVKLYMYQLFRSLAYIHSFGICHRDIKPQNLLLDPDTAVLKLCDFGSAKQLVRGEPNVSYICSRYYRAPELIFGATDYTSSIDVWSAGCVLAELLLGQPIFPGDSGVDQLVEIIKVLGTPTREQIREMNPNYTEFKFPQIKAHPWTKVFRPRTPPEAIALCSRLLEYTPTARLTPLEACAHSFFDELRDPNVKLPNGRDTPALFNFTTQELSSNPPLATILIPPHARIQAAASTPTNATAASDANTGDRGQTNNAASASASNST
# [2] = target: T1, Glycogen synthase kinase-3 beta; experiment: Inhibition of recombinant human GSK-3beta at 50 uM using phosphorylated polypeptide as substrate incubated for 30 mins in presence of ATP by kinase-glo luminescence assay relative to control
# How it was run: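 Kinase-Glo luminescence: 20 ng enzyme with test compound (DMSO ≤1% final), 25 μM substrate, 1 μM ATP. Buffer is 50 mM HEPES pH 7.5, 1 mM EDTA, 1 mM EGTA, 15 mM magnesium acetate. Runs 30 min at 30 °C; luminescence read 10 min after reagent. Inhibition is relative to no-inhibitor maximal activity.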
# Target sequence in this assay (P49841 whole entry, looked up): as the sequence (P49841 whole entry) above
# [3] = system: SH-SY5Y; experiment: Neuroprotective activity against OA-induced neuronal injury in human SH-SY5Y cells assessed as reduction in cell death at 0.1 to 10 uM pre-incubated for 1 hrs followed by OA addition measured after 24 hrs by MTT assay; format: functional, cell-based; conditions: dose 0.1-10 µM
# How it was run: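 SH-SY5Y cells (DMEM, 10% FBS, 1% pen/strep, 37 °C, 5% CO2) seeded at 60,000/well and grown 48 h. Compound (0.1, 0.5, 1, 5, 10 μM) added 1 h before okadaic acid at 30 nM, then 24 h. Viability by MTT (0.5 mg/mL, ≥4 h), formazan in DMSO, A595, as % control. Mean ± SEM, three independent experiments.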
# [4] = Inhibition of Ustilago maydis GSK-3beta using Ser/Thr 6 peptide as substrate preincubated for 60 mins followed by ATP and substrate addition and measured after 45 mins by Z'lyte assay; parameters: species or system Mycosarcoma maydis
# [5] = target: Cyclin-dependent kinase 2 (Homo sapiens) (UniProt P24941); experiment: Inhibition of CDK2 (unknown origin) assessed as enzyme remaining activity at 5 uM relative to control
# [6] = target: Cyclin-dependent kinase 5 (Homo sapiens) (UniProt Q00535); experiment: Inhibition of CDK5 (unknown origin) assessed as enzyme remaining activity at 5 uM relative to control
# [7] = target: Cyclin-dependent kinase 9 (Homo sapiens) (UniProt P50750); experiment: Inhibition of CDK9 (unknown origin) assessed as enzyme remaining activity at 5 uM relative to control
# [8] = target: Mitogen-activated protein kinase 3 (Homo sapiens) (UniProt P27361); experiment: Inhibition of ERK1 (unknown origin) assessed as enzyme remaining activity at 5 uM relative to control
# [9] = target: Mitogen-activated protein kinase 1 (Homo sapiens) (UniProt P28482); experiment: Inhibition of ERK2 (unknown origin) assessed as enzyme remaining activity at 5 uM relative to control
# [10] = organism: Homo sapiens; experiment: Inhibition of PKA (unknown origin) assessed as enzyme remaining activity at 5 uM relative to control
# [11] = target: RAC-alpha serine/threonine-protein kinase (Homo sapiens) (UniProt P31749); experiment: Inhibition of PKBalpha (unknown origin) assessed as enzyme remaining activity at 5 uM relative to control
# [12] = target: Protein kinase C alpha type (Homo sapiens) (UniProt P17252); experiment: Inhibition of PKCalpha (unknown origin) assessed as enzyme remaining activity at 5 uM relative to control
# [13] = target: Protein kinase C gamma type (Homo sapiens) (UniProt P05129); experiment: Inhibition of PKCgamma (unknown origin) assessed as enzyme remaining activity at 5 uM relative to control
# [14] = target: Glycogen synthase kinase-3 alpha (Homo sapiens) (UniProt P49840); experiment: Inhibition of GSK3alpha (unknown origin) assessed as enzyme remaining activity at 5 uM relative to control
# Glycogen synthase kinase-3 alpha (Homo sapiens), sequence (P49840 2-483 limits assumed): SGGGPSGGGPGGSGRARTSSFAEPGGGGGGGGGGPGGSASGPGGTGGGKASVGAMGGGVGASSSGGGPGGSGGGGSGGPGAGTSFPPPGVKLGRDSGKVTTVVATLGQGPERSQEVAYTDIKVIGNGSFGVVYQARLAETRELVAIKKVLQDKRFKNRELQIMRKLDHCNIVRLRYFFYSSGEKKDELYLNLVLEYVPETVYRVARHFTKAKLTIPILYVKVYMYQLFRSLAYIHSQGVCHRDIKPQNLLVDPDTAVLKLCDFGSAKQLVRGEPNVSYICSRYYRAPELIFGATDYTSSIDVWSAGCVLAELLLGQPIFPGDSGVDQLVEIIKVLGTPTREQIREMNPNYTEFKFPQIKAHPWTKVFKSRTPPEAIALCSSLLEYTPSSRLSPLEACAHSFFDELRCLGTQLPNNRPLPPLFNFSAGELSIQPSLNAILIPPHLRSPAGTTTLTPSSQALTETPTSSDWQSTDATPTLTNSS
# Mitogen-activated protein kinase 1 (Homo sapiens), sequence (P28482 whole entry): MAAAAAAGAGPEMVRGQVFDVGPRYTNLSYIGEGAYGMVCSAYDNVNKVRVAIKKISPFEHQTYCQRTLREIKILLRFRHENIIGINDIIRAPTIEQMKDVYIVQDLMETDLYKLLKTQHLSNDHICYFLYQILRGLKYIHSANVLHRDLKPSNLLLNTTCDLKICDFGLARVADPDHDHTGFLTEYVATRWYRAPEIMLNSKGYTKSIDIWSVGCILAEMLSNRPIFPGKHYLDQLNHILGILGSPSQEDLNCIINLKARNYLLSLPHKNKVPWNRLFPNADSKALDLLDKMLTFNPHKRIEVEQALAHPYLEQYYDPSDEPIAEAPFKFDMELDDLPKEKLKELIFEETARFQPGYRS
# Mitogen-activated protein kinase 3 (Homo sapiens), sequence (P27361 whole entry): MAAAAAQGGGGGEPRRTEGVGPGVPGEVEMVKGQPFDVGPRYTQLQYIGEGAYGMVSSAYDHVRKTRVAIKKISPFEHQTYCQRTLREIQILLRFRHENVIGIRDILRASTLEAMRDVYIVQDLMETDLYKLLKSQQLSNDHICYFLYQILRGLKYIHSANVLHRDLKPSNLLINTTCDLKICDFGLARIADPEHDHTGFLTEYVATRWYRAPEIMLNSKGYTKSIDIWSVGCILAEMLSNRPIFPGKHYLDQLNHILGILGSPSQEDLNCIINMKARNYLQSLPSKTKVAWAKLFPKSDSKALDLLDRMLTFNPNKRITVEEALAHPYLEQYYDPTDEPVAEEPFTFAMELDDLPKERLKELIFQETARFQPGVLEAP
# Cyclin-dependent kinase 5 (Homo sapiens), sequence (Q00535 whole entry, looked up): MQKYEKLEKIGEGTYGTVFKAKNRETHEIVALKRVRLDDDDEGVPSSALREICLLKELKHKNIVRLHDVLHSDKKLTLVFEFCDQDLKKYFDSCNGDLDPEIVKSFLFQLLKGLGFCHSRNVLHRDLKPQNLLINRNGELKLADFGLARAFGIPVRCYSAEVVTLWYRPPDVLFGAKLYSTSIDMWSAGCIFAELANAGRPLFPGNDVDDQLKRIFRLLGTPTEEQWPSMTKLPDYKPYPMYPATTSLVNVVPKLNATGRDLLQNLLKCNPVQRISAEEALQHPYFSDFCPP
# Cyclin-dependent kinase 9 (Homo sapiens), sequence (P50750 whole entry): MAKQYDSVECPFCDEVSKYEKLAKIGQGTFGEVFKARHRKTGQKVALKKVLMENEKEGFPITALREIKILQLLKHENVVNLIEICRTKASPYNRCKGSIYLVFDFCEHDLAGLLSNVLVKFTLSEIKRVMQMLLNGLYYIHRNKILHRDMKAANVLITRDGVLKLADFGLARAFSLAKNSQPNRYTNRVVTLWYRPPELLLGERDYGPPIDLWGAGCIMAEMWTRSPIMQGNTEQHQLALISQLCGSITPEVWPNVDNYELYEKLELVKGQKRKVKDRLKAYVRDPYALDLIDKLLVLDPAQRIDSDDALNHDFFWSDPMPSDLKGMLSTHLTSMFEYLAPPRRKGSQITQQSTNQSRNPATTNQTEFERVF
# RAC-alpha serine/threonine-protein kinase (Homo sapiens), sequence (P31749 whole entry): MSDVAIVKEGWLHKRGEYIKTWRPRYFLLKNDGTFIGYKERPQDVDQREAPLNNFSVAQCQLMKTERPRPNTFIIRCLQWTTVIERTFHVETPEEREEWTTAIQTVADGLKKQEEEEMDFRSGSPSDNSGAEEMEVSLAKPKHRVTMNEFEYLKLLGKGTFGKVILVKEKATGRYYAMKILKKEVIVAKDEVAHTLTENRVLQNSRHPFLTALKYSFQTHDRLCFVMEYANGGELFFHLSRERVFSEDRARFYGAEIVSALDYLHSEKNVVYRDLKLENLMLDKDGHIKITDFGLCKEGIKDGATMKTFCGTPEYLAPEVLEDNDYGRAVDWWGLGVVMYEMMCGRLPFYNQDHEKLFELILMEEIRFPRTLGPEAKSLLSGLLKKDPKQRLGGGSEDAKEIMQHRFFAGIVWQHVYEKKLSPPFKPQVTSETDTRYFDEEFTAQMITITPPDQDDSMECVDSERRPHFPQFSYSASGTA
Structure (SMILES),IC50 [1],inhibition [2],further results
CSCC(=O)N1C[C@@H](NC(=O)Nc2cccc(SC)c2)C[C@H]1C(=O)N[C@H](Cc1c[nH]c2ccccc12)C(N)=O,> 50 µM,5%,–
COC(=O)c1ccc2c(c1)nc1n2[C@@H](CNC(=O)Nc2ccccc2)COC1,> 50 µM,1%,–
Cn1c(CO[C@H]2CN(Cc3c[nH]c4ccccc34)C[C@H]2F)nc2ccccc21,> 50 µM,14%,–
Cn1cccc1C(=O)N1C[C@H](NC(=O)Nc2ccc(F)cc2F)C[C@@H]1C(=O)N[C@H](Cc1c[nH]c2ccccc12)C(N)=O,> 50 µM,6%,–
COc1ccc2nc(CO[C@H]3CN(Cc4ccnc5ccccc45)C[C@H]3F)[nH]c2c1,> 50 µM,13%,–
COc1ccccc1-c1ccnc(N[C@H]2CO[C@H]3[C@@H]2OC[C@@H]3NC(=O)Nc2cccc(C#N)c2)n1,6.08 µM,–,Activity [3]: inactive
O=C(Nc1cccc(C(F)(F)F)c1)N[C@H]1CO[C@H]2[C@@H]1OC[C@@H]2Nc1nccc(-c2ccco2)n1,2.95 µM,–,–
O=C(c1cccnc1)N1C[C@@H](F)[C@@H](OCc2nc3cc(C(F)(F)F)ccc3[nH]2)C1,> 50 µM,14%,–
O=C(Nc1cccc(C(F)(F)F)c1)N[C@H]1CO[C@H]2[C@@H]1OC[C@@H]2Nc1nccc(C2CCCC2)n1,11.9 µM,–,–
N#Cc1cccc(NC(=O)N[C@H]2CO[C@H]3[C@@H]2OC[C@@H]3Nc2nccc(-c3cccc(F)c3)n2)c1,2.08 µM,–,Activity [3]: Active
O=C(Nc1cccc(C(F)(F)F)c1)N[C@H]1CO[C@H]2[C@@H]1OC[C@@H]2OC(=O)Nc1ccc(Oc2ccccc2)cc1,> 50 µM,42%,–
CNC(=O)c1cc(Oc2ccc(NC(=O)Nc3ccc(Cl)c(C(F)(F)F)c3)cc2)ccn1 [SORAFENIB],–,–,IC50 [4]: 0.71 µM
O=C(Nc1cccc(C(F)(F)F)c1)N[C@H]1CO[C@H]2[C@@H]1OC[C@H]2OC(=O)Nc1cccc2ccccc12,> 50 µM,35%,–
CC(C)(C)c1cc(NC(=O)Nc2ccc(OCCN3CCOCC3)c3ccccc23)n(-c2cccc(N)c2)n1,–,–,IC50 [4]: 1.1 µM
CN(C)c1ccc(-c2ccnc(N[C@H]3CO[C@H]4[C@@H]3OC[C@@H]4NC(=O)Nc3cccc(C(F)(F)F)c3)n2)cc1,5.66 µM,–,–
COc1ccc(-c2ccnc(N[C@H]3CO[C@H]4[C@@H]3OC[C@@H]4NC(=O)Nc3cccc(C(F)(F)F)c3)n2)cc1,9.75 µM,–,–
O=C(Nc1cccc(C(F)(F)F)c1)O[C@@H]1CO[C@H]2[C@@H]1OC[C@@H]2Nc1nccc(-c2ccc3c(c2)OCO3)n1,1.08 µM,–,Activity [3]: inactive
CC(C)(C)c1ccnc(N[C@H]2CO[C@H]3[C@@H]2OC[C@@H]3NC(=O)Nc2cccc(C(F)(F)F)c2)n1,14 µM,–,–
O=C(Nc1cccc(C(F)(F)F)c1)O[C@@H]1CO[C@H]2[C@@H]1OC[C@@H]2NC(=S)Nc1ccc(Cl)cc1,> 50 µM,41%,–
Cc1nn(-c2ccccc2[N+](=O)[O-])c(C)c1[C@@H]1C=C[C@@H](NC(=O)Nc2cccc(C#N)c2)C1,> 50 µM,26%,–
CS(=O)(=O)c1ccc(CN2C[C@@H](F)[C@@H](OCc3nc4cc(C(F)(F)F)ccc4[nH]3)C2)cc1,> 50 µM,19%,–
Cn1sc(=O)n(Cc2ccccc2)c1=O,–,–,Activity [3]: Active
O=C(c1ccncc1)N1C[C@@H](F)[C@@H](OCc2nc3ccc(F)cc3[nH]2)C1,> 50 µM,19%,–
COC(=O)c1cccc(NC(=S)N[C@H]2CO[C@H]3[C@@H]2OC[C@H]3OC(=O)Nc2cccc(C(F)(F)F)c2)c1,> 50 µM,21%,–
O=C(O)CCCNC(=O)c1cc(Oc2ccc(NC(=O)Nc3ccc(Cl)c(C(F)(F)F)c3)cc2)ccn1,–,–,IC50 [4]: 0.154 µM

Structure (SMILES),IC50 [1],inhibition [2],further results
COc1ccc(-c2ccnc(N[C@H]3CO[C@H]4[C@@H]3OC[C@@H]4NC(=O)Nc3ccccc3)n2)cc1,0.56 µM,–,Activity [3]: Active
COc1ccc(-c2ccnc(N[C@H]3CO[C@H]4[C@@H]3OC[C@@H]4NC(=O)Nc3cccc(C#N)c3)n2)cc1,0.087 µM,–,Activity [3]: Active
O=C(Nc1cccc2ccccc12)O[C@@H]1CO[C@H]2[C@@H]1OC[C@@H]2NC(=S)Nc1ccc(Cl)cc1,> 50 µM,39%,–
O=C(c1ccccc1)N1C[C@@H](F)[C@@H](OCc2nc3cc(C(F)(F)F)ccc3[nH]2)C1,> 50 µM,7%,–
COc1ccc(-c2ccnc(N[C@H]3CO[C@H]4[C@@H]3OC[C@@H]4NC(=O)Nc3ccc(C(C)=O)cc3)n2)cc1,0.412 µM,–,Activity [5]: > 50%; Activity [6]: > 50%; Activity [7]: 33.8%; Activity [8]: > 50%; Activity [9]: > 50%; Activity [10]: > 50%; Activity [11]: > 50%; Activity [12]: > 50%; Activity [13]: > 50%; Activity [14]: > 50%; Activity [3]: Active
CC(C)(C)c1cc(NC(=O)Nc2ccc(Cl)cc2)n(-c2cccc(N)c2)n1,–,–,IC50 [4]: 7.8 µM
Cc1cc2nc(CO[C@H]3CN(Cc4cccnc4)C[C@H]3F)[nH]c2cc1C,> 50 µM,5%,–
CNC(=O)c1cc(Oc2ccc(NC(=O)Nc3cc(C(F)(F)F)c(Cl)cc3OCCCC(=O)O)cc2)ccn1,–,–,IC50 [4]: 0.057 µM
COc1ccc(-c2ccnc(N[C@H]3CO[C@H]4[C@@H]3OC[C@@H]4NC(=O)Nc3cc(OC)cc(OC)c3)n2)cc1,0.421 µM,–,Activity [3]: Active
COc1ccc(C(=O)N2C[C@@H](F)[C@@H](OCc3nc4cc(C(F)(F)F)ccc4[nH]3)C2)cc1,> 50 µM,33%,–
Cc1ccc(-n2nc(C(C)(C)C)cc2NC(=O)Nc2ccc(OCCN3CCOCC3)cc2)cc1,–,–,IC50 [4]: 10.3 µM
CSc1cccc(NC(=O)NC2C[C@@H]3CCCN2CC3CN(C)c2ccccc2)c1 (stereo partly specified),> 50 µM,1%,–
CCNC(=O)N[C@H]1CO[C@H]2[C@@H]1OC[C@@H]2Nc1nccc(-c2ccc(OC)cc2)n1,0.117 µM,–,Activity [3]: Active
O=C(Nc1cccc(C(F)(F)F)c1)N[C@H]1CO[C@H]2[C@@H]1OC[C@@H]2Nc1nccc(-c2cccs2)n1,4.04 µM,–,–
CCOC(=O)Cc1ccc(-n2nc(C(C)(C)C)cc2NC(=O)Nc2ccc(OCCN3CCOCC3)c3ccccc23)cc1,–,–,IC50 [4]: 1.8 µM
O=C(Nc1cccc(C(F)(F)F)c1)N[C@H]1CO[C@H]2[C@@H]1OC[C@@H]2n1nnnc1-c1cccc(CN2CCCC2)c1,> 50 µM,7%,–
O=C(Nc1cccc(C(F)(F)F)c1)N[C@H]1CO[C@H]2[C@@H]1OC[C@@H]2Nc1nccc(-c2cccc(F)c2)n1,2.06 µM,–,Activity [3]: Active
CC(C)=CC(=O)N1CC(NC(=O)Nc2ccc(F)cc2F)CC1C(=O)N[C@H](Cc1c[nH]c2ccccc12)C(N)=O (stereo partly specified),> 50 µM,5%,–
Cc1ccc(-n2nc(C(C)(C)C)cc2NC(=O)Nc2ccc(OCCN3CCOCC3)c3ccccc23)cc1 [DORAMAPIMOD],–,–,IC50 [4]: 1.06 µM
O=C(Nc1cccc2ccccc12)N[C@H]1CO[C@H]2[C@@H]1OC[C@H]2OC(=O)Nc1ccccc1,> 50 µM,21%,–
CC(=O)Nc1ccc(CN2C[C@@H](F)[C@@H](OCc3nc4cc(C)c(C)cc4[nH]3)C2)cc1,> 50 µM,2%,–
O=C(Nc1ccccc1)N[C@H]1CO[C@H]2[C@@H]1OC[C@@H]2Nc1nccc(-c2cccs2)n1,2.7 µM,–,–
COc1ccccc1-c1ccnc(N[C@H]2CO[C@H]3[C@@H]2OC[C@@H]3NC(=O)Nc2cccc(C(F)(F)F)c2)n1,27 µM,–,–
N#Cc1ccc(CN2C[C@@H](F)[C@@H](OCc3nc4cc(C(F)(F)F)ccc4[nH]3)C2)cc1,> 50 µM,2%,–
